Where a chain is given by its changes, count along the chain named. Like-named read-outs stand apart in the source and are kept apart here. One block for each compound: values may come before it.
Columns and labels:
[1] = biological target: T1, wild-type C-his tagged human MDD (Homo sapiens, UniProt P53602); assay: Steady-state kinetics of wild-type; assay type: biochemical
T1 sequence (P53602 1-400): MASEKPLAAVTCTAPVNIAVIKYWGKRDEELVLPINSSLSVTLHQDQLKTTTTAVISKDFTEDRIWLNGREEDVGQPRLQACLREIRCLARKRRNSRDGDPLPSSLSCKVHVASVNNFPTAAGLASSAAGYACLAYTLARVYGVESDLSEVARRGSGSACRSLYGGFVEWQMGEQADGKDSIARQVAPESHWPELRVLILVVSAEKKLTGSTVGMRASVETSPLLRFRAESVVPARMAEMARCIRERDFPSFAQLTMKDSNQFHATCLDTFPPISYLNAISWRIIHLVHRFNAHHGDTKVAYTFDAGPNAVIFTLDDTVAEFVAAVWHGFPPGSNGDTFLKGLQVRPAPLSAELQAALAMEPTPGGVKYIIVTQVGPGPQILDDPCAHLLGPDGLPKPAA
Method in brief: (§1)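 His6-tagged human enzyme from E. coli BL21(DE3) was Ni-Sepharose purified and quantified by Bradford. Spectrophotometric assay at 30°C: ADP formation coupled through pyruvate kinase/lactate dehydrogenase (4 U) to NADH oxidation, with A340 decrease followed. Started with mevalonate diphosphate; substrate varied; Michaelis-Menten fit.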

[2] = biological target: T2, N17A mutant human MDD (Homo sapiens, UniProt P53602, N17A); assay: Steady-state kinetics of N17A human MDD; assay type: biochemical; settings: for Km: N17A
T2 sequence (P53602 1-400 N17A): T1 sequence (P53602 1-400) with N17A
Method in brief: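 N17A mutant, made by QuikChange PCR, was expressed and Ni-Sepharose purified as for the wild type. Started with mevalonate diphosphate; substrate varied; Michaelis-Menten fit. Km(ATP) was measured with RS-MVPP raised to 8.8 mM.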

[3] = biological target: T3, S162A mutant human MDD (Homo sapiens, UniProt P53602, S162A); assay: Steady-state kinetics of S162A human MDD; assay type: biochemical
T3 sequence (P53602 1-400 S162A): T1 sequence (P53602 1-400) with S162A
Method in brief: as §1

[4] = biological target: T4, N-his tagged human MDD (Homo sapiens, UniProt P53602); assay: Steady-state kinetics of N-his tagged human MDD; assay type: biochemical; settings: N-his tagged enzyme
T4 sequence (P53602 1-400): T1 sequence (P53602 1-400)
Method in brief: as §1

[5] = biological target: T5, wild-type human MDD (Homo sapiens, UniProt P53602); assay: TNP-ATP fluorescence titration, Scatchard analysis, wild-type human MDD; assay type: binding
T5 sequence (P53602 1-400): T1 sequence (P53602 1-400)
Method in brief: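 Purified His6-tagged enzyme, wild type or mutant, was held at a fixed concentration while TNP-ATP was titrated in at 25°C. Buffer: 50 mM Tris-Cl pH 7.0, 0.5 mM MgCl2, 1 mM DTT. TNP-ATP was quantified at A409 (ε 26 400 M-1 cm-1). Excitation was 409 nm; peak emission (530–538 nm) was corrected for free probe in buffer alone. Scatchard analysis: Kd from slope; n per 44 kDa subunit from x-intercept.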

Km ([1]; read-out: Km(ATP), WT C-his, 30°C, pH 7.0): 690 ± 70 µM
Km ([2]; read-out: Km(ATP), elevated RS-MVPP (8.8 mM)): 7700 ± 1200 µM
Km ([3]; read-out: Km(ATP)): 4900 ± 1300 µM
Km ([4]; read-out: Km(ATP)): 1700 µM
SMILES: Nc1ncnc2c1ncn2[C@@H]1O[C@H](COP(=O)(O)OP(=O)(O)OP(=O)(O)O)[C@@H](O)[C@H]1O [ATP]

Km ([1]; read-out: Km(R,S-MVAPP), WT, Table 4): 28.9 ± 3.3 µM
Km ([1]; read-out: Km(RS-MVPP), WT C-his, 30°C, pH 7.0): 28.9 ± 3.3 µM
Fold Inflation of Km for mevalonate diphosphate, N17A vs WT ([2]; N17A vs WT, listed as R,S-MVAPP): 14.7 fold
Km ([2]; read-out: Km(R,S-MVAPP), Table 4): 425 ± 74 µM
Km ([2]; read-out: Km(RS-MVPP), elevated ATP (20 mM) and MgCl2 (22mM)): 425 ± 74 µM
Km ([3]; read-out: Km(RS-MVPP)): 126 ± 6.4 µM
Km ([4]; read-out: Km(RS-MVPP)): 42.1 µM
SMILES: C[C@@](O)(CCOP(=O)(O)OP(=O)(O)O)CC(=O)O [MVAPP, mevalonate 5-diphosphate]

SMILES: Nc1ncnc2c1ncn2[C@@H]1O[C@H](COP(=O)(O)OP(=O)(O)OP(=O)(O)O)[C@H]2OC3(O[C@H]21)C([N+](=O)[O-])=CC(=[N+]([O-])[O-])C=C3[N+](=O)[O-] (stereo partly shown) [TNP-ATP, 2’(3’)-O-(2,4,6-Trinitrophenyl)adenosine-5’-triphosphate]
Kd [5]: 550 nM
n (binding stoichiometry) ([5]; WT, binding sites per 44 kDa subunit): 0.77
